# Laboratory results taken from PubChem BioAssay AID504382 (The Scripps Research Institute Molecular Screening Center, 2011).
# In all, about 2,500 compounds went through this assay and about 460 (18%) were called active.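 Rule for the calls: active = mean activation above a cutoff of low control average plus 3 SD from the earlier screen (cut at about 12% in these data); inactive = the rest.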 A selection follows.
# Assay: IANBD-channel fluorescence artefacts in buffer – biochemical, artefact control for cardiac RTF calcium sensitizer project, confirmation (AID 504382)
# Conditions: IANBD fluorescence interference counterscreen, EC20 Ca2+, at 7.2 µM, active compounds read high, scaled: EC20 calcium 0, EC100 calcium 100
# Summary of the method: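 Medium: MOPS buffer, 190 mM, with KCl, MgCl2, EGTA, NTA, DTT, pH 7.20; Dosing: one dose of 7.2 µM, 0.7% DMSO; Probe or stimulus: calcium at EC20 level, 0.472 mM final; Incubation: 15 min, 25 °C; Evaluation: compound fluorescence interference relative to control well signal range; Signal: fluorescence, 480/540 nm.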
row,SMILES,fluorescence artifact activation
1,CCSc1nnc(-c2sc3nnc(-c4ccccc4)c(-c4ccccc4)c3c2N)o1,0.15% (inactive)
2,COC(=O)[C@@]1(Cc2ccc(OC)cc2)[C@@H]2C(=CC(=O)[C@H]2CC(=O)C(=O)N2CCCC2)CN1C(=O)c1ccccc1,15% (active)
3,COc1ccc(CC(=O)NCc2csc(-c3cccs3)n2)cc1OC,0.03% (inactive)
4,COc1ccc(C(=O)c2sc3nc(-c4ccccc4)ccc3c2N)cc1,21.8% (active)
5,N#C/C(=C\c1ccc(N2CCOCC2)o1)C(=O)N1CCOCC1,0.05% (inactive)
6,CN(C)C(=O)CN1C(=O)C2CCCCN2C(=O)c2ccccc21 (stereo not drawn),0.04% (inactive)
7,O=C(COC(=O)C1(c2ccc(F)cc2)CCCC1)N1CCN(C(=O)c2ccco2)CC1,0% (inactive)
8,COc1ccc(CNc2nn[nH]n2)cc1OC,2.6% (inactive)
9,COc1cc(-c2c(-c3ccc4c(c3)OCO4)noc2C)ccc1F,6.28% (inactive)
10,O=C1NC(c2ccccc2)=C(c2nc3ccccc3s2)C(c2ccc(O)cc2)N1 (stereo not drawn),-0.03% (inactive)
11,O=C(O)C1CC(O)CN1C(=O)c1ccco1 (stereo not drawn),0.06% (inactive)
12,COC(=O)CN1C(=S)N(c2ccc(OC)cc2)C(=O)/C1=C/c1ccc(N2CCOCC2)cc1,-0.04% (inactive)
13,O=C(COC(=O)/C=C/c1ccccc1[N+](=O)[O-])NNC(=O)c1ccc(F)cc1,0.09% (inactive)
14,COc1cc2c(cc1NC(=O)COC(=O)/C=C/c1ccc([N+](=O)[O-])cc1)oc1ccccc12,796% (active)
15,Cc1cc(C)c2c(SC(C)C)nc(N)nc2n1,5.3% (inactive)
16,Cc1ccc(-n2c(C)n[nH]c2=S)cc1,1.66% (inactive)
17,N=C1/C(=C\c2coc3ccc(O)cc3c2=O)C(=O)N=C2SC=CN12,-0.02% (inactive)
18,O=C(CSc1ccc(Cl)cc1)Nc1nnc(-c2cccc([N+](=O)[O-])c2)s1,0.01% (inactive)
19,Cc1cccc(NC(=O)Cn2cnc3ccc(S(=O)(=O)N4CCC(C)CC4)cc3c2=O)n1,3.57% (inactive)
20,OCCNCc1cccc(OCc2ccc(Cl)cc2)c1,61% (active)
21,COc1cc([N+](=O)[O-])ccc1NC(=O)COC(=O)c1n[nH]c2ccccc12,0.03% (inactive)
22,Cc1cc[n+](-c2[nH]c(=O)sc2/C=N/N=C(\[O-])c2ccccc2)cc1C,3.62% (inactive)

row,SMILES,fluorescence artifact activation
1,Cc1cc(C)c(/C=C2\C(=O)Nc3ccccc32)[nH]1,4.55% (inactive)
2,CN(C)c1ccc(/C=C/C(=O)c2ccc(O)cc2)cc1,-0.03% (inactive)
3,CCC1Oc2ccc(C)cc2N(CC(=O)NCc2cccs2)C1=O (stereo not drawn),-0.08% (inactive)
4,O=C(c1cc(-c2cccs2)nn1-c1ccccc1)N1CCN(S(=O)(=O)c2ccccc2)CC1,2.28% (inactive)
5,O=C(NCCN1CCOCC1)c1ccc(CS(=O)(=O)c2c(Cl)cccc2Cl)o1,-0.03% (inactive)
6,C=CCn1c(C)cc(-c2csc(N)n2)c1C,2.95% (inactive)
7,COc1ccc(O)c(/C=N/c2nc3ccccc3n2C)c1,0.05% (inactive)
8,CC1CC(C)(C)NC(=S)N1CCCC(=O)Nc1ccccc1F (stereo not drawn),0.07% (inactive)
9,O=C(N/N=C/c1ccccc1OC(=O)c1ccc2c(c1)OCO2)c1cccc(F)c1,17.8% (active)
10,COc1ccc2c(c1)cc(C(=O)N[C@@H](CCSC)C(=O)N1CCC[C@H]1C(=O)O)n2C,1.37% (inactive)
11,COc1ccc(N=Cc2cc3c(cc2O)OC(N)=C(C#N)C3c2ccccc2)cc1 (stereo not drawn),32.9% (active)
12,Brc1ccc(C2=CC(c3cccs3)n3ncnc3N2)cc1 (stereo not drawn),0.13% (inactive)
13,O=C(NCCc1ccc(F)cc1)c1cccc2c1C(=O)c1ccc(N3CCC(Cc4ccccc4)CC3)cc1S2(=O)=O,33.5% (active)
14,CCCc1cc(=O)[nH]c(SCC)n1,0.11% (inactive)
15,Cc1cc(=O)oc2cc(OCC(=O)OCC(=O)NC(C)C)ccc12,-0.02% (inactive)
16,Cc1cccc(-n2c(C)cc(C=C3C(=O)c4ccccc4C3=O)c2C)c1,-0.01% (inactive)
17,COc1ccc(-c2c(C#N)c(N)nc3sc(C(=O)c4ccccc4)c(N)c23)cc1,0.01% (inactive)
18,O=c1oc2ccccc2cc1-c1nc(-c2cccs2)cs1,-0.04% (inactive)
19,N=c1oc2ccccc2cc1-c1nc(-c2ccccc2)cs1,0.03% (inactive)
20,C(=N\Nc1nnnn1-c1ccccc1)/c1ccncc1,0.02% (inactive)
21,Cc1onc(-c2ccccc2Cl)c1C(=O)N(Cc1ccc(N(C)C)cc1)C(C)C,2.44% (inactive)
22,Cn1nc(-c2ccccc2)c2nc3ccccc3nc21,0.09% (inactive)

row,SMILES,fluorescence artifact activation
1,CCOC(=O)c1sc2nc(C)nc(SCC(=O)NC3CCS(=O)(=O)C3)c2c1C (stereo not drawn),8.03% (inactive)
2,CCN1C(=O)/C(=C/C=C2\N(CC)c3cc(S(=O)(=O)N(C)C)ccc3N2c2ccccc2)SC1=S,0.15% (inactive)
3,Cn1nc(NC(=O)C2CCC2C(=O)O)c2c(F)cccc21 (stereo not drawn),7.56% (inactive)
4,COc1cc(NC(=O)[C@@H]2CCCN2S(=O)(=O)c2cccc3cccnc23)cc(OC)c1OC,0.18% (inactive)
5,CC(C)c1nnc(N2C(=O)C(O)=C(C(=O)c3cccs3)C2c2ccccc2)s1 (stereo not drawn),0.07% (inactive)
6,Cc1cc(/C=C2\SC(=S)N(C)C2=O)c(C)n1-c1ccccc1O,3.34% (inactive)
7,CCCNC(=O)Cn1c(=O)/c(=C/c2ccc(-c3ccc([N+](=O)[O-])cc3)o2)s/c1=C\C(=O)C(C)(C)C,10.3% (inactive)
8,O=C(c1ccccc1)N1CCCCC1,2.65% (inactive)
9,Cc1ccc(C)c(N2CCN(C(=O)CN3C(=S)NC(C)(C)CC3C)CC2)c1 (stereo not drawn),8.59% (inactive)
10,Cc1cc(=O)c2c([nH]1)c(C)cc1[nH]c(C)c(C)c12,0.09% (inactive)
11,COc1ncnc2c1N=C1CC(C)(C)CC(N)=C1S2,17.8% (active)
12,CCOC(=O)c1sc(-c2ccc(F)cc2)cc1NC(=O)Nc1ccccc1OC,7.09% (inactive)
13,Cc1c(Cl)c([N+](=O)[O-])nn1CC(=O)N1CCN(C23CC4CC(CC(C4)C2)C3)CC1,0.69% (inactive)
14,C=CCN1C(=O)c2cccc3c(N4CCCCC4)ccc(c23)C1=O,2.88% (inactive)
15,Cc1cc(N2C(=O)C(O)=C(C(=O)c3cccs3)C2c2ccc(F)cc2)no1 (stereo not drawn),7.29% (inactive)
16,Cc1ccc(N=Nc2c(O)n(CN3CCOCC3)c3ccccc23)cc1,4.5% (inactive)
17,CC1(C(=O)Nc2nnc(SCc3ccccc3)s2)Cc2ccccc2C(=O)O1 (stereo not drawn),4.5% (inactive)
18,Cc1c(O)c(=O)c2ccccc2n1C,2.22% (inactive)
19,CCN1CC=C2C(C#N)=C(N)C(C#N)(C#N)[C@H](c3ccoc3)[C@H]2C1,0.03% (inactive)
20,C(=Cc1c[nH]c2ccccc12)c1nccc2ccccc12,1.55% (inactive)
21,O=C(NC1CCCCC1)c1cccc2c1C(=O)c1ccc(N3CCC(Cc4ccccc4)CC3)cc1S2(=O)=O,0.54% (inactive)
22,CCOC(=O)C1=C(C)NC(=O)/C1=C\N(C)C,0.04% (inactive)

row,SMILES,fluorescence artifact activation
1,Cc1cc(C)n2nc3nc4c(cc3c2n1)CCCC4,28.7% (active)
2,O=C(CCC1CCCN(C(=O)C2=CCCC2)C1)N1CCN(c2ccccn2)CC1 (stereo not drawn),-0.04% (inactive)
3,COc1ccc(C(=O)Nc2cc(C(C)=O)c(/C=C/N(C)C)oc2=O)cc1,9.8% (inactive)
4,O=C1c2cccc3c([N+](=O)[O-])ccc(c23)C(=O)N1Cc1cccnc1,0.04% (inactive)
5,Cc1ccc(/C=C2\CCC3=C2OC(N)=C(C#N)C3c2ccc(C)cc2)cc1 (stereo not drawn),0.12% (inactive)
6,Cc1ccc(C(=O)COC(=O)C2CCC2)cc1,7.89% (inactive)
7,COc1ccc(CN(Cc2cccn2C)S(=O)(=O)c2ccccc2)cc1,0.19% (inactive)
8,COc1ccc(OC)c(NC(=O)NCCc2cccc(Cl)c2)c1,0.03% (inactive)
9,CCc1cc[n+](-c2nc3ccccc3nc2[N-]S(=O)(=O)c2ccc(Br)s2)cc1,-0.02% (inactive)
10,CCOc1ccc(NC(=O)/C(C#N)=C\c2ccc(N3CCCC3)c(C)c2)cc1,0.15% (inactive)
11,O=c1[nH]c2ccccc2nc1/C=C/c1ccccc1,119% (active)
12,Cc1cn(COC/C=C/c2ccccc2)c(=O)[nH]c1=O,25.6% (active)
13,CN1CCc2c(sc(/N=C/c3cccs3)c2C(N)=O)C1,-0.06% (inactive)
14,c1ccc2c(c1)CCCN2Cc1nnnn1CC1CCCO1 (stereo not drawn),0.36% (inactive)
15,COc1ccc2c(n1)Sc1nc3ccccc3nc1N2,0.01% (inactive)
16,COc1ccc(CN2CCN(C(=O)c3ccccc3F)CC2)c(OC)c1OC,14.3% (active)
17,Cn1c(O)c(/C=N/NC(=O)c2cc3ccccc3cc2O)c2ccccc21,70% (active)
18,CN1CCc2c(sc3c2C(=O)NC(c2ccco2)N3)C1 (stereo not drawn),0.18% (inactive)
19,CN(C)/C=C/C(=O)c1ccc(Br)s1,0.3% (inactive)
20,COC(=O)C1CCN(C(=O)CN2C(=O)c3ccccc3S2(=O)=O)CC1,818% (active)
21,CCc1ccc[n+](-c2[nH]c(=O)sc2/C=N/NC([S-])=Nc2ccccc2)c1,19.1% (active)
22,O=C(Nn1cnnc1)c1cc([N+](=O)[O-])cc([N+](=O)[O-])c1,0.03% (inactive)
